Assay outcomes (PubChem)
An excerpt weighted towards active compounds, which were near 2.7% of everything screened.
pPAFAH inh: inhibitors of human plasma PAF acetylhydrolase (pPAFAH); Q13093; inhibition, % at 3.39 µM; recombinant pPAFAH, FP-rhodamine probe fluorescence polarization; AID 463082; 1.5% of 330,000 active;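 active = inhibition above the mean inhibition across the screen plus 3 SD, cut at about 25% in these data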;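 note: inhibitors block binding of the rhodamine activity-based probe so polarization drops; 0% = enzyme with DMSO and 100% = wells lacking pPAFAH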
Target sequence (Q13093 whole entry, looked up): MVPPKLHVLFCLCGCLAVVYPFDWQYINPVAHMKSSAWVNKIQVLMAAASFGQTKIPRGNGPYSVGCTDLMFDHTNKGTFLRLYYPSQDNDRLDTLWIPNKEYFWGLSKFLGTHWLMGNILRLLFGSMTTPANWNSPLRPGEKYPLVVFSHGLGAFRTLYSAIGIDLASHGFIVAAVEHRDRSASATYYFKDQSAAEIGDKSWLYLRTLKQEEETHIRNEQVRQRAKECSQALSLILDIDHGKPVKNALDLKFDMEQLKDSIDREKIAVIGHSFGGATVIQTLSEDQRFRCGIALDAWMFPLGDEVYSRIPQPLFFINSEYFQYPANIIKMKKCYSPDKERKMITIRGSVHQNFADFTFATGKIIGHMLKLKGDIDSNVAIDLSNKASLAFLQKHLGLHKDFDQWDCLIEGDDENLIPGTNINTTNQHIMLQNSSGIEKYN
PAFAH2 inh: PAFAH2 (human) inhibition; inhibition, % at 3.39 µM; 0.99% of 340,000 active; Q99487; recombinant PAFAH2, FP-rhodamine activity probe, fluorescence polarization;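 active = inhibition above the mean over all tested compounds plus 3 SD, cut at about 30% in these data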;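 note: inhibitors block probe labeling of enzyme so polarization drops; 0% = enzyme with DMSO and 100% = wells lacking PAFAH2 protein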
PAFAH1B3 inh: inhibitors of human PAFAH1B3. Q15102. recombinant PAFAH1B3, FP-rhodamine probe, fluorescence polarization. inhibition, % at 3.39 µM. 0.28% of 340,000 active;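 active = inhibition above the screen-wide average of all tested compounds plus 3 SD, cut at about 25% in these data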;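 note: 0% = enzyme with DMSO only and 100% = wells lacking PAFAH1B3 protein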
ASAP1 GAP inh: ASAP1 ArfGAP inhibition. Q9ULH1. ASAP1-stimulated ARF1 GTP hydrolysis, GDP FP detection. 0.19% of 360,000 active. AID 624377. inhibition, % at 16.5 µM; in the data active = inhibition above about 25%;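 note: 0% = vehicle with enzyme and substrate and 100% = no enzyme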
ARFGAP1 inhibitor: inhibits rat ARF GTPase activating protein 1; Q62848; Arfgap1-stimulated ARF1 GTP hydrolysis, GDP FP detection; inhibition, % at 16.5 µM; 0.26% of 360,000 active; AID 651572;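 active = inhibition above a per-plate limit, mean inhibition of low control wells plus 3 SD, cut at about 25% in these data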;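 note: 0% = DMSO wells with enzyme and 100% = wells lacking Arfgap1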
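System: truncated rat Arfgap1 GAP domain / Benchmarks: high control wells lacking Arfgap1, low control full reaction with DMSO / Times: compound-enzyme preincubation 20 min, reaction 120 min, detection 60 min, 25 °C / Repeats: one replicate per compound / Also added: human ARF1(Δ1-17)-GTP substrate / Measured by: Tracer-displacement fluorescence polarization with EDTA stop, 620/688 nm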
PAFAH1B2 FP inh: blocks human PAF acetylhydrolase 1b catalytic subunit 2; recombinant PAFAH1B2, FP-rhodamine activity probe, fluorescence polarization; 1.2% of 340,000 active; inhibition, % at 3.39 µM; P68402;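 active = inhibition above the mean of all tested compounds plus 3 SD, cut at about 24% in these data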;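 note: 0% = enzyme with DMSO and 100% = wells lacking PAFAH1B2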
pPAFAH FP conf: pPAFAH (human) inhibition, confirmed | 72% of 2,300 active | inhibition, % at 3.39 µM | recombinant pPAFAH, FP-Rh probe fluorescence polarization | shares compounds with pPAFAH inh;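 active = mean inhibition of the triplicate above the hit cutoff set for the earlier primary screen, cut at about 25% in these data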;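 note: 0% = enzyme with DMSO and 100% = wells lacking pPAFAH enzyme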
* hit, by the source's call; nt = not tested or not shown.

SMILES | pPAFAH inh | PAFAH2 inh | PAFAH1B3 inh | ASAP1 GAP inh | ARFGAP1 inhibitor | PAFAH1B2 FP inh | others
Cc1ccc(/C(O)=C2/C(=O)C(=O)N(CC(=O)O)C2c2ccc([N+](=O)[O-])cc2)cc1 (stereo not drawn) | 37* | 1 | 6 | 9 | -6 | 7 | pPAFAH FP conf=5
COc1ccc(OCC(=O)NNC(=O)C(=O)N2CCCC2)cc1 | 3 | -6 | 6 | -1 | -13 | 4
CCN1C(=O)C2C(c3ccccc3F)NC(Cc3ccc(O)cc3)(C(=O)OC)C2C1=O (stereo not drawn) | 48* | 7 | 7 | -3 | 10 | 7 | pPAFAH FP conf=2
C[C@@H]1CCCCO[C@@H](CN(C)Cc2ccc(C(=O)O)cc2)[C@@H](C)CN([C@H](C)CO)C(=O)c2cc(NS(C)(=O)=O)ccc2O1 | nt | nt | nt | 16 | 15 | nt
Oc1ccc(-c2cn3c(n2)SCC3)cc1O | 56* | 23 | 12 | 2 | -12 | 5 | pPAFAH FP conf=21
CN(C(=O)CC1C(=O)NCCN1Cc1ccc(F)c(F)c1)C1CCOCC1 (stereo not drawn) | 59* | 3 | -1 | 6 | -11 | 2 | pPAFAH FP conf=2
COC(=O)[C@]12C[C@H](CC(=O)N3CCN(C(=O)C4CC4)CC3)C(=O)N(Cc3ccccc3)C1=C[C@H](C1CCCC1)O[C@@H]2C | nt | nt | nt | -5 | -11 | nt
O=C1S/C(=C\C=C\c2ccco2)C(=O)N1c1ccc(O)cc1 | 37* | -4 | 0 | 11 | 4 | 0 | pPAFAH FP conf=6
CC(=O)NC12CC3CC(C1)CC(C(=O)OCC(=O)Nc1c(F)cccc1F)(C3)C2 | 0 | 0 | 2 | 2 | -1 | 3
Cc1ccc2nc(CSc3nc(C)cc(C)c3C#N)[nH]c2c1 | 26* | -3 | 4 | 0 | 8 | 5
Oc1ccc(-c2nc(-c3ccc(O)c(O)c3)cs2)cc1 | 49* | 0 | -4 | 8 | 22 | 0 | pPAFAH FP conf=38*
Cc1ccccc1Cc1c(C)nc2nc(SCC(=O)NCc3ccco3)nn2c1C | 8 | 6 | 13 | 2 | -4 | 5
CC(=O)Nc1ccc(NC(=O)c2cccc(-c3cc4ccccc4oc3=O)c2)cc1 | 2 | -2 | 6 | 1 | -8 | 1
O=c1c2cc(NC(=S)NC3CCCC3)ccc2nc2n1CCCCC2 | -3 | 2 | -4 | 6 | 15 | 8
C[C@H]1CN([C@@H](C)CO)C(=O)CCCn2cc(nn2)CO[C@@H]1CN(C)S(C)(=O)=O | nt | nt | nt | -4 | -8 | nt
NC(=O)c1sc2nc3c(c(-c4ccco4)c2c1N)CCCC3 | 18 | -3 | 3 | 6 | 15 | 6
O=C(COC(=O)c1cc(Br)ccc1O)NC1CCCCCC1 | 6 | 25 | 13 | 0 | -3 | 1
CCCC(=O)OCCNc1cc(SCc2ccco2)c2nonc2c1[N+](=O)[O-] | 78* | 7 | 5 | 7 | -4 | 4 | pPAFAH FP conf=5
Cc1ccc(OCC(=O)N/N=C/C=C/c2ccco2)cc1 | 51* | 9 | -1 | -9 | -4 | -2 | pPAFAH FP conf=17
Nc1cccc2c(=O)c3ccccc3[nH]c12 | 41* | -1 | 13 | -7 | 1 | 2 | pPAFAH FP conf=10
CCCCCn1c(SCC2CCCO2)nc2cc(C(=O)N3CCC(C(N)=O)CC3)ccc2c1=O (stereo not drawn) | 42* | -2 | -4 | 2 | -3 | 3 | pPAFAH FP conf=23
CC(C)(C)NC(=O)C(CCc1ccccc1)n1c(=O)c(-c2cc3ccccc3[nH]2)nc2ccccc21 (stereo not drawn) | nt | nt | nt | 3 | 22 | nt
CCOC(=O)c1cc(C#N)c(SCC(=O)O)[nH]c1=O | 32* | -6 | 31* | 4 | -4 | 2
O=C(N/N=C/c1ccccc1)c1ccc(CN2C(=O)c3cccc4cccc2c34)cc1 | -11 | -11 | 1 | -1 | 15 | -2
O=C(c1ccc2nc(-c3ccco3)c(-c3ccco3)nc2c1)N1CCN(c2ncccn2)CC1 | 49* | 14 | 21 | -1 | -4 | 2 | pPAFAH FP conf=13
CCOC(=O)c1c(C)[nH]c(N=Nc2ccc(C)cc2C)c1C | 5 | -8 | 4 | -8 | 22 | -2
O=C(O)CCCN1C(=O)/C(=C/C=C/c2ccco2)SC1=S | 61* | 32* | 12 | 2 | -14 | 6 | pPAFAH FP conf=18
CO[C@@]12[C@@H]3N[C@@H]3CN1C1=C(C(=O)C(N)=C(C)C1=O)[C@@H]2COC(N)=O | nt | -5 | 10 | -3 | -2 | 4
O=C(N/N=C1/CC2CCC1C2)c1cc2ccccc2cc1O (stereo not drawn) | 46* | 3 | -2 | -13 | -6 | 0 | pPAFAH FP conf=4
